Screening data as filed in PubChem BioAssay.
MC4R barr agon: human MC4R agonism via beta-arrestin | activation, % at 8.9 µM | U2OS MC4R beta-arrestin complementation, luminescence; percent of melanotan II response, DMSO zero | 360,000 compounds, 0.98% hits | P32245;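 active = activation above a per-plate cutoff, the mean activation of sample wells on that plate plus 3 SD, cut at about 8% in these data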
m5-HT2A agonist: mouse HTR2A agonism via beta-arrestin recruitment; CHO-K1 mHTR2A beta-arrestin complementation, luminescence; percent of 30 µM serotonin response; P35363; 360,000 compounds, 0.66% hits; activation, % at 7.6 µM;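 active = activation above a run cutoff, the mean activation of all tested compounds plus 3 SD, cut at about 14% in these data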
EBI2 block: EBI2 (human) antagonism. P32249. EBI2 beta-arrestin recruitment, luminescence, 7a,25-OHC stimulated. inhibition, % at 5 µM. 360,000 compounds, 0.81% hits. AID 651636; in the data active = inhibition above about 38%;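 also: enzyme fragment complementation signal reports receptor beta-arrestin coupling in cells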
Target sequence (P32249 whole entry, looked up, the tested form may be a part): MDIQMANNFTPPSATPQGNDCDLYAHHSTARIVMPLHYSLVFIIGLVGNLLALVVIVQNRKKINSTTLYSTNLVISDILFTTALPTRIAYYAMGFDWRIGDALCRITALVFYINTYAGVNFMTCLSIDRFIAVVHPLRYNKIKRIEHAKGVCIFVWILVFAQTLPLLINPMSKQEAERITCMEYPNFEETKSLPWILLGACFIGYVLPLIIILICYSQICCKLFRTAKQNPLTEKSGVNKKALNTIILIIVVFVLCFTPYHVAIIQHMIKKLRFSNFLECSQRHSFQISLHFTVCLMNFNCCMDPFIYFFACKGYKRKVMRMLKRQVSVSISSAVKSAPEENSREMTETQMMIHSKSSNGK
MC4R antagonist: blocks human MC4R cAMP signaling; 360,000 compounds, 0.48% hits; AID 540295; MC4R-expressing cells, MTII-stimulated cAMP, LANCE TR-FRET; inhibition, % at 6.5 µM;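 active = inhibition above its plate's cutoff, the mean of tested wells on that plate plus 3 SD, cut at about 29% in these data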
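Material: U2OS-MC4R stable cell line | Reagent: Melanotan II challenge after compound preincubation | Doses: One concentration, 6.5 µM nominal | Incubation: 30-min compound preincubation, 1-h Melanotan II challenge, 1-h detection, room temperature | Signal: TR-FRET cAMP assay | Replicates: One well per compound, no replicates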
EBI2 antag conf: confirmation of human EBI2 receptor antagonists | 2,400 compounds, 29% hits | inhibition, % at 5 µM | EBI2 beta-arrestin luminescence, 7a,25-OHC antagonism | shares compounds with EBI2 block;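 active = inhibition of at least 50%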
EBI2 ag: activates EBI2, counter-screen for EBI2 antagonists; shares compounds with EBI2 block; EBI2-expressing cells, agonist mode, luminescence, 60 min; 0% vehicle, 100% 7α,25-dihydroxycholesterol control; activation, % at 5 µM; 2,400 tested, under 10 active; AID 652000;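 active = activation of at least 50%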
bGal cs: counter-screen for EBI2 antagonists: E. coli beta-galactosidase inhibition | shares compounds with EBI2 block | purified beta-galactosidase, luminescent Galacton Star, 15 min | inhibition, % at 5 µM | 2,400 compounds, 1% hits | AID 652176;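 active = replicate-average signal at least 3 plate SD below neutral wells, shown as high inhibition, flagging enzyme-inhibiting false positives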;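 also: higher means stronger loss of beta-gal luminescence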
Numbers stand for hits; n = inactive; x = no result given. A selection: hits, their analogues and other compounds. The true share with any hit is near 2.8%.

SMILES | MC4R barr agon | m5-HT2A agonist | EBI2 block | MC4R antagonist | EBI2 antag conf | EBI2 ag | bGal cs
COc1ccc(C2=CC(=O)C[C@H](c3ccc(OC)cc3)C2)cc1 | n | n | 54 | n | n | n | n
CC1CCCN(C(=O)CSc2nnc(-c3ccncc3)n2C)C1 (configuration not stated) | n | n | n | n | x | x | x
COCc1cc(C)nc(OCC(=O)N/N=C/c2ccc(O)cc2)c1C#N | n | n | 63 | n | n | n | n
COc1ccc(NC2=CC(=O)CC(c3ccccc3)C2)cc1 (configuration not stated) | n | n | 52 | n | n | n | n
CCc1ccc(N2CC(C(=O)Nc3ccc(S(=O)(=O)N4CCOCC4)cc3)CC2=O)cc1 (configuration not stated) | n | n | 52 | n | n | n | n
Cc1cccc(S(=O)(=O)NC(=O)C2(C)CCN2C(=O)Cc2ccc(Cl)cc2Cl)c1 (configuration not stated) | n | n | n | n | x | x | x
C/C(=N/NS(=O)(=O)c1cccc([N+](=O)[O-])c1)c1ccncc1 | n | n | n | n | x | x | x
Cc1ccc(CN2C(=O)C(Cc3ccccc3)Nc3ncnc(N4CCN(c5ccccc5)CC4)c32)cc1 (configuration not stated) | n | n | 59.9 | n | 61.7 | n | 37.4
CC(C)(C)C1CCC(OCC(O)CN2CCN(Cc3ccccc3)CC2)CC1 (configuration not stated) | n | n | n | n | x | x | x
CCOc1ncccc1C(=O)Nc1ccc(C)c(S(=O)(=O)N2CCCCCC2)c1 | n | n | n | n | x | x | x
Cc1cc(O)ccc1NC(=O)Cc1cccc2ccccc12 | n | n | n | n | x | x | x
CCOc1ccc(-c2c(C#N)c(N)nc3sc(C(=O)c4ccccc4)c(N)c23)cc1 | n | n | 42 | n | n | n | n
COc1ccc(-n2nnc3c(=O)n(Cc4ccccc4C)cnc32)cc1 | n | n | n | n | x | x | x
CC1(C)C(/C=C/C=C/C=C/C=C2\N(CCCCS(=O)(=O)O)c3ccc4ccccc4c3C2(C)C)=[N+](CCCCS(=O)(=O)[O-])c2ccc3ccccc3c21 | n | n | n | n | x | x | x
O=C(O)c1cc2c(ccc3ccccc32)o1 | n | n | n | n | x | x | x
O=C(NC(=S)Nc1nc(-c2ccccc2)cs1)c1cccnc1 | n | n | n | n | x | x | x
COc1ccc(NC(=S)N(CCc2c(C)[nH]c3ccc(C)cc23)Cc2cccs2)cc1 | n | n | n | n | x | x | x
O=C(OCC(=O)N1CCOCC1)c1cncc(Br)c1 | n | n | n | n | x | x | x
CC(C)Oc1ccc(C(=O)Nc2ccc(NC(=O)c3ccco3)c(Cl)c2)cc1 | n | n | n | n | x | x | x
O=C(Cn1c(C(=O)c2ccccc2)nc2ccccc21)c1ccc(Cl)cc1 | n | n | n | n | x | x | x
O=C(Nc1ccc2c(c1)OCO2)N1CCN(c2ccccc2Cl)CC1 | n | n | 50 | n | n | n | n
OC1CCN(c2c3c(nc4cc(-c5ccc(Cl)cc5)nn24)CCC3)CC1 | n | n | 44 | n | n | n | n
COC(=O)C1CC2=C(CCCC2=O)N(Cc2ccccc2)C1=O (configuration not stated) | n | n | n | n | x | x | x
Cc1ccc(OCC(=O)N2CCC3(CC2)CC(=O)c2ccccc2O3)cc1 | n | n | 86.3 | n | 59.8 | n | n
O=C(Nc1ccc2ccccc2c1)[C@@H]1C[C@H]1[C@@H](NP(=O)(c1ccccc1)c1ccccc1)c1ccccc1 | n | n | 59.2 | n | n | n | n
SMILES | MC4R barr agon | m5-HT2A agonist | EBI2 block | MC4R antagonist | EBI2 antag conf | EBI2 ag | bGal cs
CSc1ccc(C2=CC(=O)C[C@H](c3ccc(F)cc3)C2)cc1 | n | n | 66 | n | 50 | n | n
O=C(NCc1ccc2c(c1)OCO2)c1cc([N+](=O)[O-])ccc1N1CCCCC1 | n | n | 83.2 | n | 62.3 | n | n
Cc1cc(N2CCN(Cc3ccccc3)CC2)n2nc(C)c(-c3ccccc3)c2n1 | n | n | 47 | n | n | n | n
O=C(NCc1ccc(Cl)cc1)c1ccc(N2CCCC2=O)cc1 | n | n | 54.9 | n | n | n | n
Cc1ccc(S(=O)(=O)N2C[C@H]3[C@H]4C(=O)N(Cc5ccccc5)C(=O)[C@H]4CC(=O)[C@H]3[C@@H]2c2ccccc2F)cc1 | x | n | n | x | x | x | x
O=C(NCc1ccco1)c1cc([N+](=O)[O-])ccc1N1CCCCC1 | n | n | 53 | n | n | n | n
OCCCN=c1cc(-c2ccccc2)oc2ccc(Cl)cc12 | n | n | n | n | x | x | x
Cc1ccc(C)c(Oc2cc(NC(=O)CCCn3nc(C)c([N+](=O)[O-])c3C)cc([N+](=O)[O-])c2)c1 | n | n | 44 | n | n | n | n
CC(C)NC(=O)C1(C)CN(S(C)(=O)=O)CC(=O)N1CCOc1ccccc1 (configuration not stated) | x | n | n | x | x | x | x
COC(=O)c1ccc(/C=N/NC(=O)CC(=O)NC2CCCCC2)cc1 | n | n | n | n | x | x | x
O=C(Nc1nccs1)c1ccc(COc2ccccc2)o1 | n | n | n | n | x | x | x
CC(=O)n1cc([C@H]2C=C(C(=O)N3CCN(Cc4ccccc4)CC3)O[C@@H](OCc3ccc(CO)cc3)C2)c2ccccc21 | n | n | 46.8 | n | n | n | n
CC(C)(C)n1nnnc1C(c1cccs1)N(Cc1ccc(Cl)cc1)CC1CCCO1 (configuration not stated) | n | n | 60 | n | n | n | n
COc1ccc([C@H]2CC(=O)C=C(c3ccc(SC)cc3)C2)cc1 | n | n | 71 | n | n | n | n
Cc1ccc(C(C)C)c(OCc2ccc(C(=O)N/N=C/c3ccc(C(=O)O)cc3)cc2)c1 | n | n | 40 | n | n | n | n
CCn1c(SCc2ccc(Cl)cc2Cl)nc2nc3c(cc2c1=O)CCCC3 | n | n | 63 | n | n | n | n
O=C(COC(=O)[C@@H]1CCCN1S(=O)(=O)c1ccc(Cl)cc1)NC1CCS(=O)(=O)C1 (some centres not stated) | n | n | n | n | x | x | x
COc1cc(-c2nc(-c3ccccc3)c(-c3cccs3)[nH]2)cc(OC)c1O | n | n | n | n | x | x | x
O=C(NCc1ccc(Cl)cc1)N1CCN(S(=O)(=O)c2ccccc2)CC1 | n | n | 45 | n | n | n | n
CCC1Nc2ncnc(N3CCN(c4ccccc4)CC3)c2N(Cc2ccc(Br)cc2)C1=O (configuration not stated) | n | n | 78.3 | n | 80.0 | n | 70.3
CC(C)Oc1cc(F)ccc1-c1cc(C(=O)Nc2cccc(C(F)(F)F)c2)[nH]n1 | n | n | 42 | n | n | n | n
O=C(CCCc1nc2ccccc2s1)NC(c1ccccc1)c1ccccc1 | n | n | 77.5 | n | n | n | n
O=C1C=C(c2ccc3ncccc3c2)C[C@@H](c2ccc3c(c2)OCO3)C1 | n | n | 66.3 | n | n | n | n
Cc1ccc(Sc2cc(NCCCO)c([N+](=O)[O-])c3nonc23)cc1 | n | n | 53 | n | n | n | n
CCOc1ccc(OCC(O)CN2CCN(S(=O)(=O)c3cccc(C(F)(F)F)c3)CC2)cc1 (configuration not stated) | n | n | 77.5 | n | n | n | n
O=C(O)CCCC(=O)NCc1c(Cl)cccc1Sc1ccc(Cl)cc1 | n | n | n | n | x | x | x
